Non-standard residues stand in square brackets, D forms with d. Residues, ends and D or L forms follow the SMILES beside them. ξ: configuration not given here. ξDap = NCC(N)C(=O)O
Legend:
[1] = molecular target: T1, Neuropeptide Y receptor type 2 (Homo sapiens, UniProt P49146); experiment: Agonist activity at human neuropeptide Y Y2 receptor expressed in COS-7 cells cotransfected with chimeric Gi/q protein assessed as inositol phosphate accumulation after 2 hrs by anion exchange chromatography; assay type: functional, cell-based
T1 sequence (P49146 whole entry): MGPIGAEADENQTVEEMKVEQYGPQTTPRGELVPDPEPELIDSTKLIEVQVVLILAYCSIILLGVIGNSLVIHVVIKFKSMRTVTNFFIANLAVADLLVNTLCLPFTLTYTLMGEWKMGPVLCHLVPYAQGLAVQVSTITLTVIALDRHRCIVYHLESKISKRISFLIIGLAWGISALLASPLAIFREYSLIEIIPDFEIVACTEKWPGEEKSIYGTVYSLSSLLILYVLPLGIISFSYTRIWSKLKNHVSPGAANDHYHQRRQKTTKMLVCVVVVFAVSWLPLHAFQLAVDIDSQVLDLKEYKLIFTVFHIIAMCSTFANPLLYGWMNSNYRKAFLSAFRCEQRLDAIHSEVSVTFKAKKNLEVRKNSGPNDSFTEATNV
Summary of the method: (§1)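 Inositol phosphate turnover in COS-7 cells stably co-expressing human Y2 receptor and chimeric Gi/q protein; concentration-response curves, responses as % of maximum Y2 activity; SEM over two biological replicates.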

[2] = molecular target: T2, Neuropeptide Y receptor type 2 (Homo sapiens) (UniProt P49146); experiment: Agonist activity at human neuropeptide Y Y2 receptor expressed in COS-7 cells cotransfected with chimeric Gi/q protein assessed as inositol phosphate accumulation after 2 hrs by anion exchange chromatography relative to control; assay type: functional, cell-based; summary of the method: as §1
T2 sequence (whole entry): T1 sequence (P49146 whole entry)

[3] = molecular target: T3, Growth hormone secretagogue receptor type 1 (Homo sapiens, UniProt Q92847); experiment: Inverse agonist activity at human GHSR1a receptor expressed in COS-7 cells assessed as inositol phosphate accumulation after 2 hrs by anion exchange chromatography; assay type: functional, cell-based
T3 sequence (Q92847 whole entry): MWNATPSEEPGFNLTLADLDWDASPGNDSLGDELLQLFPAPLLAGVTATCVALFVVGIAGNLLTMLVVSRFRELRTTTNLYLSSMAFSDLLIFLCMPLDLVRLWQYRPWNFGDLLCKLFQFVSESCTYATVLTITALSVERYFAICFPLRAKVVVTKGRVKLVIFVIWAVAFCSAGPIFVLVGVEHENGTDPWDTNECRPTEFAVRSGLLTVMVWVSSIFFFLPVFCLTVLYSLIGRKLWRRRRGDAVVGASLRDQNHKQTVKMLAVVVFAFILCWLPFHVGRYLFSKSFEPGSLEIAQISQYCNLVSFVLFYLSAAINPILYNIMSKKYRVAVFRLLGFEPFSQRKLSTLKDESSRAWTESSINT

[4] = molecular target: T3, Growth hormone secretagogue receptor type 1; experiment: Inverse agonist activity at human GHSR1a receptor expressed in COS-7 cells assessed as inositol phosphate accumulation after 2 hrs by anion exchange chromatography relative to control; assay type: functional, cell-based
[5] = molecular target: T3, Growth hormone secretagogue receptor type 1; experiment: Displacement of [125I]ghrelin from human eYFP-fused ghrelin receptor expressed in COS7 cells after 75 mins by competitive receptor binding assay; assay type: cell-based, COS-7; details: cos-7
[6] = molecular target: T1, Neuropeptide Y receptor type 2; experiment: Displacement of [125I]PYY from human neuropeptide Y Y2 receptor expressed in HEK293 cells cotransfected with eYFP fusion protein after 2 hrs by competitive receptor binding assay; assay type: cell-based; details: hek293
Summary of the method: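 Competitive binding against 125I-PYY in HEK-293 cells stably expressing human Y2 receptor; concentration-response curves.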

[7] = molecular target: T4, Neuropeptide Y receptor type 1 (Homo sapiens) (UniProt P25929); experiment: Agonist activity at human neuropeptide Y Y1 receptor expressed in COS-7 cells cotransfected with chimeric Gi/q protein assessed as inositol phosphate accumulation at 1 uM after 2 hrs by anion exchange chromatography; assay type: functional, cell-based
T4 sequence (whole entry): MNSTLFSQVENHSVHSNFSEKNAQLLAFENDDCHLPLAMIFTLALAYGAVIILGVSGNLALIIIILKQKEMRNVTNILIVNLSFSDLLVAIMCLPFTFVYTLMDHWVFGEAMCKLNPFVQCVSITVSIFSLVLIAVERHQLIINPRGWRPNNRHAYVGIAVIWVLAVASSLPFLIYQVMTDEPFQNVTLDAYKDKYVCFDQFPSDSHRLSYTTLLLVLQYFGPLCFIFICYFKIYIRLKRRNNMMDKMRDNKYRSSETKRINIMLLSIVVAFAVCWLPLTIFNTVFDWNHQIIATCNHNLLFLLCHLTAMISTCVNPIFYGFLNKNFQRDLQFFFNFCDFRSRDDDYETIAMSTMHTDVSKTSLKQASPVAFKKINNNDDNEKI
Summary of the method: (§2)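 COS-7 cells stably co-expressing the corresponding human Y receptor plus a chimeric Gi/q protein; single high concentration tested in inositol phosphate accumulation; response as % of NPY response at each receptor; SEM over two biological replicates.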

[8] = molecular target: Neuropeptide Y receptor type 4 (Homo sapiens) (UniProt P50391); experiment: Agonist activity at human neuropeptide Y Y4 receptor expressed in COS-7 cells cotransfected with chimeric Gi/q protein assessed as inositol phosphate accumulation at 1 uM after 2 hrs by anion exchange chromatography; assay type: functional, cell-based; summary of the method: as §2
Chain of Neuropeptide Y receptor type 4 (Homo sapiens) (P50391 whole entry): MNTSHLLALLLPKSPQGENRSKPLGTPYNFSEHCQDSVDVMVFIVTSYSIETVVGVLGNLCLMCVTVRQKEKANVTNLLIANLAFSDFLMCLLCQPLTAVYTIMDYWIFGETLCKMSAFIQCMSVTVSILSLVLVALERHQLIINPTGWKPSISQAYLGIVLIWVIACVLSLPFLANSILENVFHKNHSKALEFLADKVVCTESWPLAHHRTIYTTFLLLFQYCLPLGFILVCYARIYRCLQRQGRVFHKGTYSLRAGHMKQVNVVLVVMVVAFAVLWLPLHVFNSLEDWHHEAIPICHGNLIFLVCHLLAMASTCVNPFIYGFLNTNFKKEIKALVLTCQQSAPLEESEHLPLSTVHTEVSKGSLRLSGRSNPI

[9] = molecular target: T5, Neuropeptide Y receptor type 5 (Homo sapiens) (UniProt Q15761); experiment: Agonist activity at human neuropeptide Y Y5 receptor expressed in COS-7 cells cotransfected with chimeric Gi/q protein assessed as inositol phosphate accumulation at 1 uM after 2 hrs by anion exchange chromatography; assay type: functional, cell-based; summary of the method: as §2
T5 sequence (whole entry): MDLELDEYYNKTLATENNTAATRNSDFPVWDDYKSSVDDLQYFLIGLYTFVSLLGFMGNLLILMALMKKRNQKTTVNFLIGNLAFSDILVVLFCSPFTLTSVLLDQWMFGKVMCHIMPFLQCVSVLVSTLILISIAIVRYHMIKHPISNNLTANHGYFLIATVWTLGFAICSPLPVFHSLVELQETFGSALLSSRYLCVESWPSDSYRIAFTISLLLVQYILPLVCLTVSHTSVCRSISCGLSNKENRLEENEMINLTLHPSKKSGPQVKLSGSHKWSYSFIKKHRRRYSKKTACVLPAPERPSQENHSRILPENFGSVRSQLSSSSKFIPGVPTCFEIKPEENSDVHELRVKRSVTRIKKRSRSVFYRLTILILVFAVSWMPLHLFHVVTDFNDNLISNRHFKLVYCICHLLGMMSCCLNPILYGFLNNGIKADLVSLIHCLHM

CC(=O)NC(CN)C(=O)N[C@@H](CC(C)C)C(=O)N[C@@H](CCCNC(=N)N)C(=O)N[C@@H](Cc1cnc[nH]1)C(=O)N[C@@H](Cc1ccc(O)cc1)C(=O)N[C@@H](CC(C)C)C(=O)N[C@@H](CC(N)=O)C(=O)N[C@@H](CC(C)C)C(=O)N[C@@H](CC(C)C)C(=O)N[C@H](C(=O)N[C@@H](CCCNC(=N)N)C(=O)N[C@@H](CCC(N)=O)C(=O)N[C@@H](CCCNC(=N)N)C(=O)N[C@@H](Cc1ccc(O)cc1)C(N)=O)[C@@H](C)O (some centres undefined) (Ac-[ξDap]LRHYLNLLTRQRY-NH2)
EC50 [1]: 0.4 nM | Efficacy [2]: 77%

CC(C)C[C@H](NC(=O)[C@@H](Cc1c[nH]c2ccccc12)NC(=O)[C@H](Cc1ccccc1)NC(=O)[C@@H](Cc1cccc2ccccc12)NC(=O)[C@@H](N)CCCCN)C(=O)N[C@@H](CCC(N)=O)C(=O)O
EC50 ([3]; cos-7): 70.2 nM | EC50 ([1]; cos-7): > 1000 nM

CC(C)C[C@H](NC(=O)[C@H](CC(C)C)NC(=O)[C@@H](Cc1c[nH]c2ccccc12)NC(=O)[C@H](Cc1ccccc1)NC(=O)[C@H](Cc1cccc2ccccc12)NC(=O)[C@H](CCCCN)NC(=O)CCC(=O)O)C(N)=O
Efficacy [4]: 88%

CC(C)C[C@H](NC(=O)[C@H](CC(C)C)NC(=O)[C@@H](Cc1c[nH]c2ccccc12)NC(=O)[C@H](Cc1ccccc1)NC(=O)[C@@H](Cc1cccc2ccccc12)NC(=O)[C@H](CCCCN)NC(=O)CCC(=O)O)C(N)=O
EC50 ([3]; cos-7): 29 nM | EC50 ([1]; cos-7): > 1000 nM

CC(=O)N[C@@H](CCCCNC(=O)CCCCCNC(=O)[C@H](CC(N)=O)NC(=O)[C@H](CC(C)C)NC(=O)[C@@H](Cc1c[nH]c2ccccc12)NC(=O)[C@H](Cc1ccccc1)NC(=O)[C@@H](Cc1cccc2ccccc12)NC(=O)[C@@H](N)CCCCN)C(=O)N[C@@H](CC(C)C)C(=O)N[C@@H](CCCNC(=N)N)C(=O)N[C@@H](Cc1cnc[nH]1)C(=O)N[C@@H](Cc1ccc(O)cc1)C(=O)N[C@@H](CC(C)C)C(=O)N[C@@H](CC(N)=O)C(=O)N[C@@H](CC(C)C)C(=O)N[C@@H](CC(C)C)C(=O)N[C@H](C(=O)N[C@@H](CCCNC(=N)N)C(=O)N[C@@H](CCC(N)=O)C(=O)N[C@@H](CCCNC(=N)N)C(=O)N[C@@H](Cc1ccc(O)cc1)C(N)=O)[C@@H](C)O
EC50 [3]: 267 nM | Efficacy [4]: 64%

CC(C)C[C@H](NC(=O)[C@@H](Cc1c[nH]c2ccccc12)NC(=O)[C@H](Cc1ccccc1)NC(=O)[C@H](Cc1cccc2ccccc12)NC(=O)[C@@H](N)CCCCN)C(=O)N[C@@H](CC(N)=O)C(=O)O
Efficacy [4]: 86%

CC(C)C[C@H](NC(=O)[C@H](CC(C)C)NC(=O)[C@@H](Cc1c[nH]c2ccccc12)NC(=O)[C@H](Cc1ccccc1)NC(=O)[C@@H](Cc1cccc2ccccc12)NC(=O)[C@H](CCCCN)NC(=O)[C@H](CCCCN)NC(=O)CCC(=O)O)C(N)=O
EC50 ([3]; cos-7): 60.2 nM | EC50 ([1]; cos-7): > 1000 nM

CC(=O)N[C@@H](CCCCN)C(=O)N[C@@H](CC(C)C)C(=O)N[C@@H](CCCNC(=N)N)C(=O)N[C@@H](Cc1cnc[nH]1)C(=O)N[C@@H](Cc1ccc(O)cc1)C(=O)N[C@@H](CC(C)C)C(=O)N[C@@H](CC(N)=O)C(=O)N[C@@H](CC(C)C)C(=O)N[C@@H](CC(C)C)C(=O)N[C@H](C(=O)N[C@@H](CCCNC(=N)N)C(=O)N[C@@H](CCC(N)=O)C(=O)N[C@@H](CCCNC(=N)N)C(=O)N[C@@H](Cc1ccc(O)cc1)C(N)=O)[C@@H](C)O (Ac-KLRHYLNLLTRQRY-NH2)
EC50 [3]: > 1000 nM | EC50 [1]: 0.5 nM | Efficacy [2]: 68%

CC(C)C[C@H](NC(=O)[C@@H](Cc1c[nH]c2ccccc12)NC(=O)[C@H](Cc1ccccc1)NC(=O)[C@H](Cc1cccc2ccccc12)NC(=O)[C@@H](N)CCCCN)C(=O)N[C@@H](CCC(N)=O)C(=O)O
Efficacy [4]: 92%

CC(=O)N[C@@H](CNC(=O)CCC(=O)N[C@@H](CCCCN)C(=O)N[C@@H](CCCCN)C(=O)N[C@H](Cc1cccc2ccccc12)C(=O)N[C@@H](Cc1ccccc1)C(=O)N[C@H](Cc1c[nH]c2ccccc12)C(=O)N[C@@H](CC(C)C)C(=O)N[C@@H](CC(C)C)C(N)=O)C(=O)N[C@@H](CC(C)C)C(=O)N[C@@H](CCCNC(=N)N)C(=O)N[C@@H](Cc1cnc[nH]1)C(=O)N[C@@H](Cc1ccc(O)cc1)C(=O)N[C@@H](CC(C)C)C(=O)N[C@@H](CC(N)=O)C(=O)N[C@@H](CC(C)C)C(=O)N[C@@H](CC(C)C)C(=O)N[C@H](C(=O)N[C@@H](CCCNC(=N)N)C(=O)N[C@@H](CCC(N)=O)C(=O)N[C@@H](CCCNC(=N)N)C(=O)N[C@@H](Cc1ccc(O)cc1)C(N)=O)[C@@H](C)O
EC50 ([3]; cos-7): 110 nM | EC50 ([1]; cos-7): 2 nM | IC50 [5]: 70.4 nM | IC50 [6]: 9.7 nM

CC(C)C[C@H](NC(=O)[C@@H](Cc1c[nH]c2ccccc12)NC(=O)[C@H](Cc1ccccc1)NC(=O)[C@@H](Cc1cccc2ccccc12)NC(=O)[C@@H](N)CCCCN)C(=O)N[C@@H](CC(N)=O)C(=O)O
EC50 ([3]; cos-7): 189 nM

CC(C)C[C@H](NC(=O)[C@H](CC(C)C)NC(=O)[C@@H](Cc1c[nH]c2ccccc12)NC(=O)[C@H](Cc1ccccc1)NC(=O)[C@H](Cc1cccc2ccccc12)NC(=O)[C@H](CCCCN)NC(=O)[C@H](CCCCN)NC(=O)CCC(=O)O)C(N)=O
Efficacy [4]: 84%

CC(=O)N[C@@H](CCCCNC(=O)CCNC(=O)[C@H](CC(N)=O)NC(=O)[C@H](CC(C)C)NC(=O)[C@@H](Cc1c[nH]c2ccccc12)NC(=O)[C@H](Cc1ccccc1)NC(=O)[C@@H](Cc1cccc2ccccc12)NC(=O)[C@@H](N)CCCCN)C(=O)N[C@@H](CC(C)C)C(=O)N[C@@H](CCCNC(=N)N)C(=O)N[C@@H](Cc1cnc[nH]1)C(=O)N[C@@H](Cc1ccc(O)cc1)C(=O)N[C@@H](CC(C)C)C(=O)N[C@@H](CC(N)=O)C(=O)N[C@@H](CC(C)C)C(=O)N[C@@H](CC(C)C)C(=O)N[C@H](C(=O)N[C@@H](CCCNC(=N)N)C(=O)N[C@@H](CCC(N)=O)C(=O)N[C@@H](CCCNC(=N)N)C(=O)N[C@@H](Cc1ccc(O)cc1)C(N)=O)[C@@H](C)O
EC50 [3]: 331 nM | Efficacy [4]: 74%

CC(=O)NC(CNC(=O)CCC(=O)N[C@@H](CCCCN)C(=O)N[C@@H](CCCCN)C(=O)N[C@@H](Cc1cccc2ccccc12)C(=O)N[C@@H](Cc1ccccc1)C(=O)N[C@H](Cc1c[nH]c2ccccc12)C(=O)N[C@@H](CC(C)C)C(=O)N[C@@H](CC(C)C)C(N)=O)C(=O)N[C@@H](CC(C)C)C(=O)N[C@@H](CCCNC(=N)N)C(=O)N[C@@H](Cc1cnc[nH]1)C(=O)N[C@@H](Cc1ccc(O)cc1)C(=O)N[C@@H](CC(C)C)C(=O)N[C@@H](CC(N)=O)C(=O)N[C@@H](CC(C)C)C(=O)N[C@@H](CC(C)C)C(=O)N[C@H](C(=O)N[C@@H](CCCNC(=N)N)C(=O)N[C@@H](CCC(N)=O)C(=O)N[C@@H](CCCNC(=N)N)C(=O)N[C@@H](Cc1ccc(O)cc1)C(N)=O)[C@@H](C)O (some centres undefined)
Efficacy [4]: 78% | Efficacy [2]: 82% | Efficacy [7]: < 25% | Efficacy [8]: < 25% | Efficacy [9]: 33%

Reference: ChEMBL document CHEMBL3576822 (J Med Chem, 2015)
